Results published in ChEMBL document CHEMBL1135891, “Development of long-acting dopamine transporter ligands as potential cocaine-abuse therapeutic agents: chiral hydroxyl-containing derivatives of 1-[2-[bis(4-fluorophenyl)methoxy]ethyl]-4-(3-phenylpropyl)piperazine and 1-[2-(diphenylmethoxy)ethyl]-4-(3-phenylpropyl)piperazine” (J Med Chem, 2002).

Experiments:
[1] = molecular target: Sodium-dependent dopamine transporter (Rattus norvegicus, UniProt P23977); experiment: Binding affinity for dopamine transporter
Chain of Sodium-dependent dopamine transporter (P23977 whole entry): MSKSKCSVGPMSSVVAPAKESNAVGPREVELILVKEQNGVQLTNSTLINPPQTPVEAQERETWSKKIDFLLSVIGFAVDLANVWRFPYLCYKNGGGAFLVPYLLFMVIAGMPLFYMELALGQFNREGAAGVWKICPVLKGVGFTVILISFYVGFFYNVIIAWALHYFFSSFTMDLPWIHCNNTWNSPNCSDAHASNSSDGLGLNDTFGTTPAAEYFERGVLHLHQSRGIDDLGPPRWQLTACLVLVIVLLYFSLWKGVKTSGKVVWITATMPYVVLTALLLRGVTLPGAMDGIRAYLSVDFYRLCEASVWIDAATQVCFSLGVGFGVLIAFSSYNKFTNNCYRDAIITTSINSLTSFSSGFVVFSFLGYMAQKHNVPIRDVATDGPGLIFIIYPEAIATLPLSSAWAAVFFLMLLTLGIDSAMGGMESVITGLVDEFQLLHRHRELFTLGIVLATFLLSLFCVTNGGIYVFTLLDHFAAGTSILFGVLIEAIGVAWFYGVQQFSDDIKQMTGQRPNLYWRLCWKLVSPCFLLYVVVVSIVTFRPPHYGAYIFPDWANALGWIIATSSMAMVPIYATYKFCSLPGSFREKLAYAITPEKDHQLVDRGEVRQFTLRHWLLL
How it was run: (§1)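 [125I]RTI-55 competition binding. Drugs and blockers in 55.2 mM sodium phosphate buffer pH 7.4 with 1 mg/mL BSA. Radioligand in the same buffer with chymostatin, leupeptin, EDTA and EGTA. Triplicate incubation for 18–24 h at 4 °C to equilibrium. Filtered over GF/B filters presoaked in 2% polyethylenimine, washed with ice-cold Tris-HCl/NaCl pH 7.4. Ki derived.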

[2] = molecular target: Sodium-dependent serotonin transporter (Rattus norvegicus, UniProt P31652); experiment: Binding affinity for serotonin transporter; how it was run: as §1
Chain of Sodium-dependent serotonin transporter (P31652 whole entry): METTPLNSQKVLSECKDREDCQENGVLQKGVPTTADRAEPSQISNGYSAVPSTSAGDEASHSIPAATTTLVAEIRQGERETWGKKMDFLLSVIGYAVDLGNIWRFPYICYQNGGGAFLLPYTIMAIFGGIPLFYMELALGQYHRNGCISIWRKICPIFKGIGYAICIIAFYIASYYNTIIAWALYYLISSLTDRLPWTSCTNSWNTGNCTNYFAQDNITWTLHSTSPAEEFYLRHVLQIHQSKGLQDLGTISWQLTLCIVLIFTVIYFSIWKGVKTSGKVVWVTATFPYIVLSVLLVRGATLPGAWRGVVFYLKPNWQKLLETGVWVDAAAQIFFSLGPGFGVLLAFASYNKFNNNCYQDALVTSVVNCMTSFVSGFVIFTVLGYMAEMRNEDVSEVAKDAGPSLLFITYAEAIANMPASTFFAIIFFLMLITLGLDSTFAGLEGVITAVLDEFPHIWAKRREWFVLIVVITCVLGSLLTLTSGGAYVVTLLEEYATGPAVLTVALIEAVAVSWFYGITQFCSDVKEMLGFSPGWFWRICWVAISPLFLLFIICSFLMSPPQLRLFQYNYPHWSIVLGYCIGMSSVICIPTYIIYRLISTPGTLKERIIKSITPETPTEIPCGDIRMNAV

[3] = molecular target: Monoamine transporters; serotonin & dopamine (Rattus norvegicus) (UniProt P31652+P23977); experiment: Selectivity ratio for serotonin transporter to dopamine transporter; assay type: protein assay
Chain of Monoamine transporters; serotonin & dopamine (Rattus norvegicus) (P23977 whole entry, looked up): as the sequence (P23977 whole entry) above
Chain of Monoamine transporters; serotonin & dopamine (Rattus norvegicus) (P31652 whole entry, looked up): as the sequence (P31652 whole entry) above

Rattus norvegicus = experiment: Dopamine (DA) reuptake inhibition properties of in vivo extracellular dopamine (ECDA) levels in rat nucleus accumbens microdialysis assay, at […]; assay type: functional
How it was run: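 Male Sprague–Dawley rats (300–450 g), conscious and freely moving, with jugular catheters and nucleus accumbens probes (2 mm exchange surface). Single iv doses (as salt) of drug or saline vehicle given after three baseline samples. Dialysate taken every 20 min for 2 h, DA by microbore HPLC-EC. Values are pg/5 µL, mean ± SEM, n = 4–5 rats/group. Repeated-measures ANOVA.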

| Structure (SMILES) | Ki [1] [nM] | Ki [2] [nM] | Ratio [3] | DA level (Rattus norvegicus) [pg 5ul-1] |
| --- | --- | --- | --- | --- |
| OC(Cc1ccccc1)CN1CCN(CCOC(c2ccc(F)cc2)c2ccc(F)cc2)CC1 (racemic) | 2.3 | 120 | 52 |  |
| O[C@@H](CN1CCN(CCOC(c2ccccc2)c2ccccc2)CC1)c1ccccc1 | 170 | 330 | 2 |  |
| O[C@@H](CN1CCN(CCOC(c2ccc(F)cc2)c2ccc(F)cc2)CC1)c1ccccc1 | 26 | 13 | 0.5 |  |
| O[C@@H](Cc1ccccc1)CN1CCN(CCOC(c2ccc(F)cc2)c2ccc(F)cc2)CC1 | 0.75 | 230 | 307 | 1.73 |
| O[C@H](Cc1ccccc1)CN1CCN(CCOC(c2ccccc2)c2ccccc2)CC1 | 25 | 1800 | 72 |  |
| OCC(c1ccccc1)N1CCN(CCOC(c2ccccc2)c2ccccc2)CC1 (racemic) | 120 | 3800 | 32 |  |
| O[C@H](Cc1ccccc1)CN1CCN(CCOC(c2ccc(F)cc2)c2ccc(F)cc2)CC1 | 12 | 160 | 13 | 1.73 |
| O[C@H](CN1CCN(CCOC(c2ccc(F)cc2)c2ccc(F)cc2)CC1)c1ccccc1 | 11 | 77 | 7 |  |
| OCC(c1ccccc1)N1CCN(CCOC(c2ccc(F)cc2)c2ccc(F)cc2)CC1 (racemic) | 48 | 2500 | 52 |  |
| O[C@@H](Cc1ccccc1)CN1CCN(CCOC(c2ccccc2)c2ccccc2)CC1 | 2.3 | 2160 | 939 |  |
| Fc1ccc(C(OCCN2CCN(CCc3ccccc3)CC2)c2ccc(F)cc2)cc1 | 8 | 36 | 5 |  |
| O[C@H](CN1CCN(CCOC(c2ccccc2)c2ccccc2)CC1)c1ccccc1 | 30 | 1400 | 47 |  |
